Results published in ChEMBL document CHEMBL4400539, “Discovery of a Novel Chemotype of Histone Lysine Methyltransferase EHMT1/2 (GLP/G9a) Inhibitors: Rational Design, Synthesis, Biological Evaluation, and Co-crystal Structure” (J Med Chem, 2019).
Active and inactive are the calls of the source. The calls are words filed in the database; no cut-off is given here.

What was measured:
[1] = biological target: T1, Histone-lysine N-methyltransferase EHMT2 (Homo sapiens, UniProt Q96KQ7); test: Binding affinity to human His-tagged G9a expressed in Escherichia coli Rosetta (DE3) after 30 mins by MST binding assay
T1 sequence (Q96KQ7 whole entry): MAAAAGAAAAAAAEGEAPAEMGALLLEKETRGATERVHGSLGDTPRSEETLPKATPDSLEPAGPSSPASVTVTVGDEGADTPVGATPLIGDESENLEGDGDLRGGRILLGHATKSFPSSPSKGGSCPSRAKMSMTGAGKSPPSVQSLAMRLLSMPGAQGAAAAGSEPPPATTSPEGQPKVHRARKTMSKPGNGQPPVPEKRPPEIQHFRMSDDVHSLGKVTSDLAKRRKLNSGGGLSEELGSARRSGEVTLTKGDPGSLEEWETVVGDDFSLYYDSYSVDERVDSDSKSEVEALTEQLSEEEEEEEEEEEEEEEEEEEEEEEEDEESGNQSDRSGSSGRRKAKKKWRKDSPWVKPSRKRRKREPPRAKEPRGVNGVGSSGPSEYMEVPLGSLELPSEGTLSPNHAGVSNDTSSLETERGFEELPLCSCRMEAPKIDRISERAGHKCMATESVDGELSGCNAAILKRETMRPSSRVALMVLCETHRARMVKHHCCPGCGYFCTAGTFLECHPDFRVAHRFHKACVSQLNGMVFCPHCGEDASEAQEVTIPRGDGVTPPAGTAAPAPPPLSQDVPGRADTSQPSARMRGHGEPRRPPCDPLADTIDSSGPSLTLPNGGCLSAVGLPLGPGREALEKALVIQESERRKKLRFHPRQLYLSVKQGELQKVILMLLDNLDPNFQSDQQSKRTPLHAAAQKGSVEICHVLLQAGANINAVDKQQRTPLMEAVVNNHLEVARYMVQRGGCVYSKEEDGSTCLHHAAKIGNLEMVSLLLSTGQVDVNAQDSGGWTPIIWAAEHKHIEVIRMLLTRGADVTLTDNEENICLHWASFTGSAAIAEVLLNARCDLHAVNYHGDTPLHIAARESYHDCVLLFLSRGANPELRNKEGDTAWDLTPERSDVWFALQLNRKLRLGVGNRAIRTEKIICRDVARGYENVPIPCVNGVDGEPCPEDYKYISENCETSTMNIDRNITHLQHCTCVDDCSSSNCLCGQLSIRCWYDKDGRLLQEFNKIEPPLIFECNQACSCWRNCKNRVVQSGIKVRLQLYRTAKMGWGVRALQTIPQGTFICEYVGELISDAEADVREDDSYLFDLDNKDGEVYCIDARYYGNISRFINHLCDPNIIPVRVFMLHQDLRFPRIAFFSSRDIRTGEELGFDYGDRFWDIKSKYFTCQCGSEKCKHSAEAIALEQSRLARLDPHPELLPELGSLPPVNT

[2] = biological target: DNA (cytosine-5)-methyltransferase 1 (Homo sapiens, UniProt P26358); test: Inhibition of N-terminal GST-tagged recombinant full length human DNMT1 (2 to 1632 residues) using poly(dI-dC)):poly(dI-dC) as substrate preincubated for 20 mins followed by [3H]-SAM and measured after 60 mins by scintillation counting
[3] = biological target: Protein arginine N-methyltransferase 1 (Homo sapiens) (UniProt Q99873); test: Inhibition of recombinant human PRMT1 at 10 to 25 uM using biotinylated-Histone H4 peptide (1 to 21 residues) as substrate preincubated for 30 mins followed by substrate addition and measured after 60 mins in presence of SAM by AlphaLISA assay relative to control
Summary of the method: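 Biotinylated H4(1–21) peptide plus SAM then added for 60 min: PRMT1 0.9 nM, peptide 100 nM, SAM 2 μM; PRMT3 23 nM, peptide 50 nM, SAM 10 μM. Anti-H4R3me AlphaLISA; 10 and 25 μM; three experiments, mean ± SD.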

[4] = Metabolic stability in human liver microsomes assessed as parent compound turn over percentage at 1 mM preincubated for 5 mins followed by NADPH addition and measured for 60 mins by UHPLC analysis; format: ADME, Microsome; details: read-out: Drug metabolism
[5] = Apparent permeability of the compound after 24 hrs by PAMPA; format: ADME
[6] = Apparent permeability of the compound after 24 hrs by BBB-PAMPA; format: ADME
MDA-MB-231 = test: Cytotoxicity against human MDA-MB-231 cells assessed as reduction in cell viability up to 5 uM after 72 hrs by MTT assay; format: cell-based; details: mda-mb-231, 72 h
Summary of the method: (§1)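 MCF-7, MDA-MB-231 and U-343 cells exposed 24, 48 and 72 h to 0.05, 0.5, 5 and 50 μM compound; viability by MTT reduction to formazan versus vehicle; mean ± SD of at least three independent experiments.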

[7] = Cytotoxicity against human U343MG cells assessed as reduction in cell viability up to 5 uM after 72 hrs by MTT assay; format: cell-based; summary of the method: as §1
[8] = biological target: DNA (cytosine-5)-methyltransferase 3A (Homo sapiens) (UniProt Q9Y6K1); test: Inhibition of N-terminal GST-tagged recombinant full length human DNMT3a (2 to 913 residues) using bacteriophage lambda DNA as substrate preincubated for 20 mins followed by [3H]-SAM and measured after 60 mins by scintillation counting
[9] = biological target: DNA (cytosine-5)-methyltransferase 3B (Homo sapiens) (UniProt Q9UBC3); test: Inhibition of N-terminal GST-tagged recombinant full length human DNMT3b (2 to 853 residues) using bacteriophage lambda DNA as substrate preincubated for 20 mins followed by [3H]-SAM and measured after 60 mins by scintillation counting
[10] = biological target: T1, Histone-lysine N-methyltransferase EHMT2; test: Non-competitive inhibition of recombinant human G9a using biotinylated-Histone H3 peptide (1 to 21 residues) as substrate after 30 mins in presence of varying concentration of SAM by Lineweaver-Burk plot analysis

Sequence of Protein arginine N-methyltransferase 1 (Homo sapiens) (Q99873 whole entry, looked up, the tested form may be a part): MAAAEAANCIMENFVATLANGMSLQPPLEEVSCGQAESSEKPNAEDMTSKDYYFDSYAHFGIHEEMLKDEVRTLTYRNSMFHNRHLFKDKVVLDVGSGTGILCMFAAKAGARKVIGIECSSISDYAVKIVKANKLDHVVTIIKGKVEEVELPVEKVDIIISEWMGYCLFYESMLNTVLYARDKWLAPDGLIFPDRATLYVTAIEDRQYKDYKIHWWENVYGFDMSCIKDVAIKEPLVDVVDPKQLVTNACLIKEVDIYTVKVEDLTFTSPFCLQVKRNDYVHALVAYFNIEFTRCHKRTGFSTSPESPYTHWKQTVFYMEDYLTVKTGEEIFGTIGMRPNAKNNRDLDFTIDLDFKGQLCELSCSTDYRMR
Sequence of DNA (cytosine-5)-methyltransferase 3A (Homo sapiens) (Q9Y6K1 whole entry, looked up, the tested form may be a part): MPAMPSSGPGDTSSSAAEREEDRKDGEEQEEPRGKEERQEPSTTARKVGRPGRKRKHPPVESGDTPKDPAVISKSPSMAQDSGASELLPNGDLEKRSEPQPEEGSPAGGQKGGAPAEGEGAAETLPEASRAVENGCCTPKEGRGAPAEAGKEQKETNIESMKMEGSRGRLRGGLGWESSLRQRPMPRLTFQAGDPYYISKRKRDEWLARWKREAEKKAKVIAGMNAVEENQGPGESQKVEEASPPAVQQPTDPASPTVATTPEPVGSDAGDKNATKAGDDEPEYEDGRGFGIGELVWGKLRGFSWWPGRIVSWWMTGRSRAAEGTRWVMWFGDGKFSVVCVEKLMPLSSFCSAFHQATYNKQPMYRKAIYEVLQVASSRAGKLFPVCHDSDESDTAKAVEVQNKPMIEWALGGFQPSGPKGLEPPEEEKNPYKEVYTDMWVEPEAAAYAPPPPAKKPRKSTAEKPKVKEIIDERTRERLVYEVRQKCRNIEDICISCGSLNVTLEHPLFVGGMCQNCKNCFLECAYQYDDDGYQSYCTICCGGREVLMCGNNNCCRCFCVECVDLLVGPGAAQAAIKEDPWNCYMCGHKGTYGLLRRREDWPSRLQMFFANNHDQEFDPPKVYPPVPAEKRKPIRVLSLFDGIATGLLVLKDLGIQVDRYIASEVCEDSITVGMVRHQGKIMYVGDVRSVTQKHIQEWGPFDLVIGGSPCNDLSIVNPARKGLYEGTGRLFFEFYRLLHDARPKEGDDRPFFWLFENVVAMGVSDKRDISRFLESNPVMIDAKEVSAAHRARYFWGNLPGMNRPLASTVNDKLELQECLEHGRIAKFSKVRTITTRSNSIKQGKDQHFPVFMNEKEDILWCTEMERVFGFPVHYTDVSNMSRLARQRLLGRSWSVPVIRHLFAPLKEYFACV
Sequence of DNA (cytosine-5)-methyltransferase 1 (P26358 whole entry, the tested form may be a part): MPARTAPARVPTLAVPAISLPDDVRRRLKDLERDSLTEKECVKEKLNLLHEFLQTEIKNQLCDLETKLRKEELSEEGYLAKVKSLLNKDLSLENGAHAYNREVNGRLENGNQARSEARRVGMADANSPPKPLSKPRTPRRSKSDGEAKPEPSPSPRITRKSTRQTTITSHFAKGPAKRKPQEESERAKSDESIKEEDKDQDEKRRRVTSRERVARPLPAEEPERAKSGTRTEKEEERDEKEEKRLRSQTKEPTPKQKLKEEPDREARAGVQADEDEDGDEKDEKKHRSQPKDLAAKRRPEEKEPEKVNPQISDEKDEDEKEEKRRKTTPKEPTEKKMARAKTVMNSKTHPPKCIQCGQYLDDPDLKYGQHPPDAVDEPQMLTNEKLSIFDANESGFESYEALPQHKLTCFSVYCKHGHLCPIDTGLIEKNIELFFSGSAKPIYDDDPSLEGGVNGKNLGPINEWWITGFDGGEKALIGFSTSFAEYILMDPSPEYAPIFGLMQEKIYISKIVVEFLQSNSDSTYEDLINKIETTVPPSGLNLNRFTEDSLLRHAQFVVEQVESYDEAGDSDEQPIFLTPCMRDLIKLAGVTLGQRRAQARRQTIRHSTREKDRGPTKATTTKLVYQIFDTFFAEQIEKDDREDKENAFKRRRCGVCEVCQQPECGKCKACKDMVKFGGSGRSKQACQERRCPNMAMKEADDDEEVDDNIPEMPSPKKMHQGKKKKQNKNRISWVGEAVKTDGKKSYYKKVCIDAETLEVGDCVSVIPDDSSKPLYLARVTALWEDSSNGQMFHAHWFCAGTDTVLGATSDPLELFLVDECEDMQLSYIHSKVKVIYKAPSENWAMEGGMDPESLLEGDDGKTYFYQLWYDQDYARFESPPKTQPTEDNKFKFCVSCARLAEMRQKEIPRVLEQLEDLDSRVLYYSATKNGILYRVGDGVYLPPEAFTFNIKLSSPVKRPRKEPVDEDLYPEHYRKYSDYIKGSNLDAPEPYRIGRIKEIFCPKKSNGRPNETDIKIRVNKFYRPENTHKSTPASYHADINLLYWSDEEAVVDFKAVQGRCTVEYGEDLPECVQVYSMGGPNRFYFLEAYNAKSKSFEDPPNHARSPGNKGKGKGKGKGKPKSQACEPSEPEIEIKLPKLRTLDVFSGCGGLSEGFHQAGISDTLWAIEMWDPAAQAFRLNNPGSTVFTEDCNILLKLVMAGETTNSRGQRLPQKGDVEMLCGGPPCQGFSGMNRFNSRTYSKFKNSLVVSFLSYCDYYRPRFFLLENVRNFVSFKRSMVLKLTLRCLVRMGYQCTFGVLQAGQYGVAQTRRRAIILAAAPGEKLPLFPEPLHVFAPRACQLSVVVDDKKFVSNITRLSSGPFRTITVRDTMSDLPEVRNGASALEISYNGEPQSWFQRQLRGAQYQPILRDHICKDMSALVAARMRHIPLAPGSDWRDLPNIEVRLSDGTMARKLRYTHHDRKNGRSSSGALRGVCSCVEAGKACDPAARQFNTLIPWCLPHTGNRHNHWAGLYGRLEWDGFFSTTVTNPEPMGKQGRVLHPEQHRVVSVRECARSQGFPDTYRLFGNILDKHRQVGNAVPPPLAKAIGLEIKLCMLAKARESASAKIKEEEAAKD

## COc1cc2c(cc1OCCCN1CCCC1)N=C(C1CCCCC1)CN=C2NC1CCN(C(C)C)CC1
[1]
  Kd: 1.13 µM
[2]
  IC50: 3.1 µM
[3]
  inhibition: inactive
[4]
  metabolised at 1 h: 2.25%
[5]
  Papp: 4.8 ×10⁻⁷ cm/s
[6]
  Papp: 2.3 ×10⁻⁷ cm/s
MDA-MB-231
  Activity: Non-Toxic
[7]
  Activity: Non-Toxic
[8]
  inhibition: inactive
[9]
  inhibition: inactive
[10]
  Ki: 0.0036 µM
